Measurements from ChEMBL document CHEMBL3525967, “In vitro glucuronidation of the antibacterial triclocarban and its oxidative metabolites” (Drug Metab Dispos, 2012).

What was measured:
[1] = Drug metabolism in cynomolgus monkey liver microsomes after 30 mins by LC-ESI-MS analysis; assay type: ADME, Macaca fascicularis
How it was run: (§1)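 2'-OH-TCC at 0.2, 0.5, 1, 2, 3, 5, 10 and 50 µM incubated with liver microsomes (alamethicin, MgCl2, saccharolactone, UDPGA; 37 °C), sampled at 5, 10, 15 and 30 min. Samples ≥5 µM diluted 1:9 in ACN; LC-ESI-MS. KM and vmax fitted from rate vs concentration; intrinsic clearance derived from these; mean and SD of three.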

[2] = (§2) Drug metabolism in human liver microsomes after 30 mins by LC-ESI-MS analysis; assay type: ADME; details: liver microsomes; how it was run: as §1
Liver microsome = assay: as §2; assay type: ADME; details: microsomes, 0.5 h; how it was run: as §1
[3] = Drug metabolism in B6C3F1 mouse liver microsomes assessed as N-glucuronide-triclocarban formation incubated for 5 mins prior to UDPGA addition measured after 5 to 30 mins by LC-UV analysis; assay type: ADME
How it was run: (§3)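 Microsomes or UGT Supersomes (5 µg protein) were held 15 min on ice with alamethicin in 100 mM potassium phosphate pH 7.4. TCC was added at 10 µM (2% DMSO) with 10 mM MgCl2 and 10 mM saccharolactone, pre-warmed 5 min at 37 °C, then started with UDPGA. Samples at 5, 10, 15 and 30 min were quenched in ACN. Product was read by LC-UV at 265 nm; rate came from regression over time, three incubations.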

[4] = Drug excretion in Sprague-Dawley rat urine assessed as N-glucuronide-triclocarban formation at 1 mg/kg, po by LC-MS analysis; assay type: ADME, organism-based; parameters: dose 1 mg/kg, route oral; details: in vivo
[5] = target: T1, UDP-glucuronosyltransferase 1A3 (Homo sapiens, UniProt P35503); assay: Drug metabolism assessed as human UGT1A3-mediated N-glucuronide-triclocarban formation expressed in baculovirus infected insect sf9 cells incubated for 5 mins prior to UDPGA addition measured after 5 to 30 mins by LC-UV analysis; assay type: ADME; how it was run: as §3
T1 sequence (P35503 whole entry): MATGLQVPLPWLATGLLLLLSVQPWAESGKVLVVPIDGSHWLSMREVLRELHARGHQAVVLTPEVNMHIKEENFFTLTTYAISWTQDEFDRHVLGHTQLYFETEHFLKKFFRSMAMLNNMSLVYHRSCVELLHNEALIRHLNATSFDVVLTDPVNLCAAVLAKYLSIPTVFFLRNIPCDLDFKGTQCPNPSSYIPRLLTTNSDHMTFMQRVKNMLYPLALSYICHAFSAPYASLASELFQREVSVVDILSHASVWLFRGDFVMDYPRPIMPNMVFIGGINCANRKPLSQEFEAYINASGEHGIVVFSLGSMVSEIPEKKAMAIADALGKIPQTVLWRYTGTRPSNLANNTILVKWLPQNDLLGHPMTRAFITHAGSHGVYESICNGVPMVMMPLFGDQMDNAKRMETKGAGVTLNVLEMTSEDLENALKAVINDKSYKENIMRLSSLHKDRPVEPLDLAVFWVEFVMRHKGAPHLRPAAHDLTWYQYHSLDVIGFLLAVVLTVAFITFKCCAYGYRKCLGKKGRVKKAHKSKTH

[6] = target: T2, UDP-glucuronosyltransferase 2B4 (Homo sapiens, UniProt P06133); assay: Drug metabolism assessed as human UGT2B4-mediated N'-glucuronide-triclocarban formation expressed in baculovirus infected insect sf9 cells incubated for 5 mins prior to UDPGA addition measured after 5 to 30 mins by LC-UV analysis; assay type: ADME; how it was run: as §3
T2 sequence (P06133 whole entry): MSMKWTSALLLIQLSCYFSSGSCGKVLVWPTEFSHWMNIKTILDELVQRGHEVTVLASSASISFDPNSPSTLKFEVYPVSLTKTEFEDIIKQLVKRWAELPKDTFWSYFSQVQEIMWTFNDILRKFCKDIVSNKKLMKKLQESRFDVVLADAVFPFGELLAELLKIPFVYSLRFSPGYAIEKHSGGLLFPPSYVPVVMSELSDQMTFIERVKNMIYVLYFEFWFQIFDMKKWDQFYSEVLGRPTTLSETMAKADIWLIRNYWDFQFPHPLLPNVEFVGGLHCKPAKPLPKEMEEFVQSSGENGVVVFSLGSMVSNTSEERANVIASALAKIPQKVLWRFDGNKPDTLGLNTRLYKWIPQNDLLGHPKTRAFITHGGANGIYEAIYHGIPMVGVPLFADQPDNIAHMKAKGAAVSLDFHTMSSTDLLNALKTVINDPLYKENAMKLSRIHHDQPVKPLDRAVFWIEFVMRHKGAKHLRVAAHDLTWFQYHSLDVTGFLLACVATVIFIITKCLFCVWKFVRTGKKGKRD

[7] = Drug excretion in Swiss webster mouse urine assessed as 3'-O-glucuronide-triclocarban formation at 5 mg/kg, po by LC-MS analysis; assay type: ADME, organism-based; parameters: dose 5 mg/kg, route oral; details: in vivo
How it was run: (§4)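 Mice were housed two per metabolic cage, with blank urine collected over the 24 h before dosing. TCC was given by oral gavage as a 1 mg/mL solution in 20/80 DMSO/PEG400 (v/v) at 5 mg/kg. Urine was collected at 0-24 h and 24-48 h and analysed by online LC-MS. Values are the mean of two independent experiments.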

[8] = target: T3, UDP-glucuronosyltransferase 1A6 (Homo sapiens, UniProt P19224); assay: Drug metabolism assessed as human UGT1A6-mediated N-glucuronide-triclocarban formation expressed in baculovirus infected insect sf9 cells incubated for 5 mins prior to UDPGA addition measured after 5 to 30 mins by LC-UV analysis; assay type: ADME; how it was run: as §3
T3 sequence (P19224 whole entry): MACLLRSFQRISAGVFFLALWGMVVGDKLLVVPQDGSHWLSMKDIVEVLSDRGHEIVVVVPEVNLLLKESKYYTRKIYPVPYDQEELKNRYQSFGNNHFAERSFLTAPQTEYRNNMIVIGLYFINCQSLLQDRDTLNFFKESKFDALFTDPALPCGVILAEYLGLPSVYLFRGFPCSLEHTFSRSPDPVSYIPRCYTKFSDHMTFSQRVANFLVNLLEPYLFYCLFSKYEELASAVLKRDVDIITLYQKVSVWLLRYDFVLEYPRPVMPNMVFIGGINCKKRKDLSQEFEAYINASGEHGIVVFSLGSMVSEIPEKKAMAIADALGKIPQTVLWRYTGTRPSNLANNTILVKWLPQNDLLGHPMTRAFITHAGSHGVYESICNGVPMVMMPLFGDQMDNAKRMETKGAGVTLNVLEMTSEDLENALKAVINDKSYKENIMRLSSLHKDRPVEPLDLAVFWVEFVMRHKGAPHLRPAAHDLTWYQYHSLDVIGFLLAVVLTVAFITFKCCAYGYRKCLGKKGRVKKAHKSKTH

[9] = Drug excretion in human urine; assay type: ADME; details: read-out: Drug excretion
[10] = Drug excretion in Swiss webster mouse urine assessed as N-glucuronide-triclocarban formation at 5 mg/kg, po by LC-MS analysis; assay type: ADME, organism-based; parameters: dose 5 mg/kg, route oral; details: in vivo; how it was run: as §4

Km at 0.5 h ([1]; liver microsomes) [µM] | Vmax ([1]; microsomes, 0.5 h) [nmol/min/mg] | Km at 0.5 h [2] [µM] | Vmax (Liver microsome) [nmol/min/mg] | Compound | Drug metabolism [3] | Drug excretion [4] | Drug metabolism [5] | Drug metabolism [6] | Drug excretion [7] | Drug metabolism [8] | dose excreted [9] [%] | Drug excretion [10]
1.4 | 26.7 | 3.08 | 5.37 | O=C(Nc1ccc(Cl)c(Cl)c1)Nc1ccc(Cl)cc1O |  |  |  |  |  |  |  | 
 |  |  |  | O=C(Nc1ccc(Cl)cc1)Nc1ccc(Cl)c(Cl)c1 [TRICLOCARBAN] | metabolite_not_detected | metabolite_not_detected | metabolite_not_detected | metabolite_not_detected | metabolite_detected | metabolite_not_detected | 25 | metabolite_detected
